Laboratory results taken from PMC9394215 (Journal for Immunotherapy of Cancer, 2022).
Where two headings read alike, the source gives them in different places.

Experiments:
CD38 = molecular target: T1, CD38 (Homo sapiens, UniProt P28907); assay: CD38 assay; format: biochemical
T1 sequence (P28907 43-300 limits assumed): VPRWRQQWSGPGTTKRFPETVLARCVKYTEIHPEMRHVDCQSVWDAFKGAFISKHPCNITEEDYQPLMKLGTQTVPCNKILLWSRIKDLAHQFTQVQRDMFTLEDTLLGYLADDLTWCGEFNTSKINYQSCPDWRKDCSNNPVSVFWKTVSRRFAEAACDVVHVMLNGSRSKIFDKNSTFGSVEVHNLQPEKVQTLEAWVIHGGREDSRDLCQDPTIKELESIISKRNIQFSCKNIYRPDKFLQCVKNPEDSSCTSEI
Summary of the method: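 Either CD38 (5 ng) or NPP5 (250 ng) was mixed with 50 µM test compound and 100 µM NAD+ as substrate. For CD38 the reaction buffer was 10 mM HEPES, pH 7.4.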

[1] = cited from earlier work
human PBMCs = assay: HPLC assay of ATPase activity; format: cell-based; conditions: ceritinib 50 µM and higher; 1 µM eATP
Summary of the method: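 PBMCs were isolated from buffy coats by density gradient. Cells (2×10^5) were pretreated with test compound (1, 10, 50, 100 µM) for 15 min at 37°C, then given 1 µM eATP (ATPase) or eAMP (AMPase) for 30 min at 37°C. Cells were removed and supernatants 10 kDa-filtered. Etheno-nucleotides were quantified by reversed-phase C8 HPLC (phosphate pH 6.0/methanol gradient; fluorescence 230/410 nm) against standards; singlets, n=2–3.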

TNBC (MDA-MB-231) cells = assay: Extracellular eATP hydrolysis on live TNBC cells; format: cell-based, human; conditions: 1, 10, 100 µM, significant at 10 µM, 20 µM eATP
[2] = cited from earlier work; remark: listed apart in the source
[3] = system: TNBC (MDA-MB-231) cell membrane preparations; assay: Malachite green assay, ATP hydrolysis by TNBC cell membrane preparations; format: biochemical, human; conditions: increasing concentrations of ceritinib, 50 µM ATP
Summary of the method: (§1)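 Crude membranes came from ~90% confluent MDA-MB-231 or Ma-Mel-65 cells. Cells were homogenised in Tris/EDTA/saccharose/PMSF buffer, pH 7.4, and centrifuged at 1000 g, then 48,000 g for 1 h at 4°C. Pellets were washed and stored at −80°C in 50 mM Tris-HCl, pH 7.4. ATP hydrolysis (50 µM ATP, HEPES/Ca/Mg pH 7.4) was run with increasing test compound concentrations for 15 min at 37°C. Phosphate was read by malachite green (600 nm); triplicates, n=3.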

[4] = patients, peroral; cited from earlier work
NPP3 = molecular target: T2, NPP3 (Homo sapiens, UniProt O14638); assay: NPP3 assay; format: biochemical
T2 sequence (O14638 31-875 limits assumed): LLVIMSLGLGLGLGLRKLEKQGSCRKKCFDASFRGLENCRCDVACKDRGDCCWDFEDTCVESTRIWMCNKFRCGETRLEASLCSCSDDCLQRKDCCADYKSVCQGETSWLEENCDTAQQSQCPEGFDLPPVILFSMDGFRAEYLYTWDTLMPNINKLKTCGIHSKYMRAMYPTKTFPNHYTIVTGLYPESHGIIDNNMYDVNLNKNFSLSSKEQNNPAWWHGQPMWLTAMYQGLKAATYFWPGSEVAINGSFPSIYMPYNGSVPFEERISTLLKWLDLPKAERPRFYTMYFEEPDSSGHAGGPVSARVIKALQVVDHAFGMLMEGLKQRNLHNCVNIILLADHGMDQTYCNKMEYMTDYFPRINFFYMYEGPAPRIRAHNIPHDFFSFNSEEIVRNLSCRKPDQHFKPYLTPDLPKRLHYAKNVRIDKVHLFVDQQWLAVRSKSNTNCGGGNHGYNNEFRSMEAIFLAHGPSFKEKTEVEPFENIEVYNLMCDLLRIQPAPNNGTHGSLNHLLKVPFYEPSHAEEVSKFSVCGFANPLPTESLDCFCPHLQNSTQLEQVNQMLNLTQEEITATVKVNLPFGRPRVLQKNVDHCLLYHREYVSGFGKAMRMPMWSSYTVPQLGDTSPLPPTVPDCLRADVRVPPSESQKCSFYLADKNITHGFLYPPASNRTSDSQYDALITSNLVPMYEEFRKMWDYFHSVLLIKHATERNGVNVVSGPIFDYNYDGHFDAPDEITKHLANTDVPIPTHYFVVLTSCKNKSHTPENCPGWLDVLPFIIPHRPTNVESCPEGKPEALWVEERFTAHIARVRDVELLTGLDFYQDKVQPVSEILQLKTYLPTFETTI
Summary of the method: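 Purified soluble NPP3 (95 ng, Sf9-expressed) was incubated with 50 µM (final) test compound, 2% DMSO and 400 µM p-nitrophenyl thymidine 5'-monophosphate. Reactions were stopped with 1 M NaOH, and p-nitrophenolate was read at 400 nm.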

[5] = system: melanoma (Ma-Mel-65) cell membrane preparations; assay: Malachite green assay, ATP hydrolysis by melanoma cell membrane preparations; format: biochemical, human; conditions: increasing concentrations of ceritinib, 50 µM ATP
Summary of the method: as §1

[6] = read-out: % inhibition at 50 µM

For `Cc1cc(Nc2ncc(Cl)c(Nc3ccccc3S(=O)(=O)C(C)C)n2)c(OC(C)C)cc1C1CCNCC1` [ceritinib, Ceritinib], the IC50 (CD38) is listed as over 50 µM, the inhibition at 50 µM (CD38; [6]) is listed as 19% and the “pharmacokinetics in mice versus humans” value [1] is listed as “comparable pharmacokinetics”. For the same compound, the “formation of eAMP from eATP by PBMCs” value (human PBMCs) was “completely blocked”, the “inhibition of hydrolysis of eATP added to live cells” value (TNBC (MDA-MB-231) cells) was “concentration-dependent inhibition” and the “average concentration in tumor tissue” value ([2]; brain tumor patients, after the 10th applied dose, steady state) was 36 µM. For the same compound, the “range of concentration in tumor tissue” value ([2]; brain tumor patients, after the 10th applied dose) was 2 to 139 µM, the “average concentration in tumor tissue” value ([2]; brain tumors, steady-state conditions) was 36 nmol/g and the “concentration in tumor tissues in some patients” value [2] was “above 100 µM”. The “ATPase activity of cancer cell membranes” value [3] was “decreased significantly”, the maximum plasma levels [4] was “up to 1.4 µM” and the IC50 (NPP3) was over 50 µM. For the same compound, the inhibition at 50 µM (NPP3; [6]) was 1% and the “ATPase activity of cancer cell membranes” value [5] was “decreased significantly”.
